Common to all, as to assay type: functional, cell-based
The subject of one assay is CHL-1. Briefly: Antiproliferative activity against human CHL-1 cells harboring wild type BRAF after 72 hrs by MTT assay. Conditions: CHL-1, 72 h. Summed up:
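Cells (CHL-1) cultured in DMEM with 10% FBS at 37 °C and treated with compound for 72 h. Viability measured by MTT uptake: 3 h with MTT, DMSO solubilisation, absorbance at 570 nm with 630 nm background subtraction. IC50 taken as the mean of triplicates from at least two independent experiments.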
For orientation: Tetrazolium dyes change colour on reduction, which living cells bring about.

A further assay has as its system UACC-903. Nature of the assay: Cytotoxicity against human UACC-903 cells assessed as cell viability at 25 uM after 48 hrs by MTT assay relative to control. Conditions: UACC-903, 48 h. The method, boiled down:
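MCF10A normal breast epithelial cells were kept in MEGM mammary epithelial medium; the cancer lines were in DMEM with 10% FBS, 37 °C. OD at 570 nm with 630 nm background, expressed relative to control.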

A further assay concerns HCT-116. Briefly: Antiproliferative activity against human HCT116 cells after 48 hrs by MTT assay. The settings on record: HCT-116, 48 h. Summed up:
(§1)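 3,000 cells per well, grown at 37 °C (DMEM with 10% FBS and penicillin/streptomycin; HCT116 in McCoy's 5A). Cells exposed in triplicate to 0.5–25 μM compound for 48 h. MTT (5 mg/mL PBS stock) added for 3 h, formazan dissolved in DMSO, OD read at 570 nm minus 630 nm background. IC50 from non-linear regression of two independent experiments.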

The next assay deals with MDA-MB-231. Briefly: Antiproliferative activity against ER/PR/HER2 deficient human MDA-MB-231 cells after 48 hrs by MTT assay. The settings on record: MDA-MB-231, 48 h. Summed up: as §1
Another assay deals with MCF7. Nature of the assay: Antiproliferative activity against human MCF7 cells expressing ER/PR/HER2 after 48 hrs by MTT assay. Conditions: MCF7, 48 h. Summed up: as §1
The next assay has as its system PANC-1. Briefly: Antiproliferative activity against human PANC1 cells after 48 hrs by MTT assay. Conditions: PANC-1, 48 h. The method, boiled down:
as §1

pIC50: −log10 of the molar value.

In the case of `C=CCN1C(=O)C(=C/C=C/c2ccco2)C(=O)N(CC=C)C1=S`, the pIC50 (in general, the negative decadic logarithm of the IC50, by convention in mol/L) is 5.10 with CHL-1 and 4.75 in the assay with UACC-903.

`O=C1NC(=S)NC(=O)C1=C/C=C/c1ccccc1`: the pIC50 in the assay with CHL-1 is 4.97; in the assay on UACC-903, 5.04.

Regarding `CN1C(=O)/C(=C\C=C\c2cccs2)C(=O)NC1=S`, the pIC50 is 5.33 in the assay on CHL-1; 4.74 in the assay on HCT-116; 5.26 in the assay on UACC-903; 5.07 in the assay on MDA-MB-231; 4.63 in the assay on MCF7; 4.68 in the assay with PANC-1.

Take `C=CCN1C(=O)/C(=C\C=C\c2ccco2)C(=O)N(CC)C1=S`: the values for the pIC50 in the assay on CHL-1 and in the assay with UACC-903 were 4.72 and 4.84, respectively.

On to `C=CCN1C(=O)C(=C/C=C/c2ccccc2)C(=O)N(CC=C)C1=S`, for which the negative-log IC50 (pIC50) with CHL-1 was 5.09; with UACC-903 it was 4.74.

Consider `CCN1C(=O)/C(=C\C=C\c2cccs2)C(=O)NC1=S`, for which the negative-log IC50 (pIC50) in the assay with HCT-116 is 5.08; in the assay with UACC-903 it was 5.34; in the assay on MDA-MB-231, 5.07; with MCF7, 4.62; in the assay on PANC-1 it was 4.69.

`CCN1C(=O)\C(=C/C=C/C=C/c2ccco2)C(=O)NC1=S`: the negative-log IC50 (pIC50) with UACC-903 is 5.12.

In the case of `CCN1C(=O)C(=C/C=C/c2ccco2)C(=O)N(CC)C1=S`, the pIC50 with CHL-1 is 5.07; with UACC-903 it was 4.73.

Turning to `C=CCN1C(=O)/C(=C\C=C\c2cccs2)C(=O)N(CC)C1=S`, in the assay with UACC-903, the pIC50 is 5.21.

For the compound `O=C1NC(=[Se])NC(=O)C1=C/C=C/c1ccccc1`, the pIC50 in the assay on CHL-1 is 5.03; in the assay on UACC-903 it was 4.87.

For the compound `CCN1C(=O)/C(=C\C=C\c2ccco2)C(=O)NC1=S`, the pIC50 with CHL-1 is 4.86; in the assay with UACC-903, 4.79.

In the case of `O=C1NC(=[Se])NC(=O)C1=C/C=C/c1ccco1`, the results for the pIC50 with CHL-1 and with UACC-903 were 5.01 and 5.64, respectively.

As for `CCN1C(=O)/C(=C/C=C/c2cccc3ccccc23)C(=O)NC1=S`, the pIC50 in the assay with UACC-903 was 4.63.

Consider `CCN1C(=O)C(=C/C=C/c2ccccc2)C(=O)N(CC)C1=S`, for which the pIC50 was 5.06 with CHL-1 and 4.82 in the assay with UACC-903.

`C=CCN1C(=O)/C(=C\C=C\c2ccccc2)C(=O)N(CC)C1=S`: in the assay on UACC-903, the pIC50 was 4.68.

`O=C1NC(=S)NC(=O)C1=C/C=C/c1ccco1`: the pIC50 in the assay with CHL-1 is 5.07; in the assay on HCT-116, 4.70; in the assay with UACC-903 it was 5.10; with MDA-MB-231, 4.78; in the assay with MCF7 it was 4.55; in the assay with PANC-1 it was 4.61.

In the case of `O=C1NC(=S)NC(=O)C1=C/C=C/c1cccc2ccccc12`, the pIC50 with HCT-116 was 5.44; in the assay on UACC-903, 5.38; with MDA-MB-231, 5.35; with PANC-1, 5.10.

Turning to `O=C1NC(=S)NC(=O)C1=C/C=C/C=C/c1ccccc1`, in the assay with UACC-903, the pIC50 is 5.19.

Turning to `O=C1NC(=[Se])NC(=O)C1=C/C=C/c1cccs1`, the pIC50 was 5.20 with CHL-1 and 5.11 in the assay with UACC-903.

On to `C=CCN1C(=O)/C(=C\C=C\c2cccs2)C(=O)NC1=S`, for which the pIC50 was 5.12 with CHL-1 and 5.17 in the assay on UACC-903.

Regarding `CCN1C(=O)/C(=C\C=C\c2ccccc2)C(=O)NC1=S`, the values for the negative logarithm of the IC50 (pIC50) with CHL-1 and in the assay with UACC-903 were 5.21 and 5.10, respectively.

As for `O=C1NC(=S)NC(=O)C1=C/C=C/c1cccnc1`, the pIC50 in the assay with UACC-903 was 4.74.

Source of the values: ChEMBL document CHEMBL4138168, “Design and synthesis of novel thiobarbituric acid derivatives targeting both wild-type and BRAF-mutated melanoma cells” (Eur J Med Chem, 2018).
